{"source": "PubChem BioAssay AID493091", "about": "(Sanford-Burnham Center for Chemical Genomics, 2011)", "note": "The campaign covered roughly 340,000 compounds. About 3,000 (0.88%) were called active. The list comes from a sample in which actives are over-represented; it also holds similar structures and randomly drawn compounds. A number with no mark means an inactive call.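 The calls were made as follows: active = inhibition above about 50% at 20 µM (limit read from the data); inactive = the rest.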"}
{"target": "Carboxy-terminal domain RNA polymerase II polypeptide A small phosphatase 1 (Homo sapiens) (UniProt Q9GZU7)", "sequence (Q9GZU7 76-261 limits assumed)": "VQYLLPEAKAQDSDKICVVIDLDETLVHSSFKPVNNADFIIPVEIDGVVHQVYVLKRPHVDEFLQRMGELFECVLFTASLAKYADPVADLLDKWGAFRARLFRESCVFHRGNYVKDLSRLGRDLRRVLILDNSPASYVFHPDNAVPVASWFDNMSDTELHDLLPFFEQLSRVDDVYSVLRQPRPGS", "assay": "Scp-1 phosphatase inhibitors, primary screen, biochemical, colorimetric, uHTS (AID 493091);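 also: plate controls were DMSO wells with enzyme for no effect and wells lacking enzyme for full effect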", "settings": "Recombinant Scp1, phosphopeptide, malachite green phosphate absorbance; at 20 µM; active compounds read high", "how_it_was_run": "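Incubation: 45 min enzyme reaction at room temperature / System: truncated SCP-1 phosphatase (76-261aa) / Reagent: Phospho 17-mer peptide substrate / Buffer or medium: Acidic Tris acetate buffer with magnesium and detergent / Signal: absorbance at 630 nm / Doses: one concentration, 20 µM, with 1.0% DMSO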"}
{"smiles": "COCCNC(=O)C(OC(=O)c1cccs1)c1ccc(F)cc1", "note": "(centres undefined)", "inhibition": "-8.1%"}
{"smiles": "CCOC(=O)C1CCCN(C(=O)/C=C/c2ccc(OC)cc2)C1", "note": "(centres undefined)", "inhibition": "0.29%"}
{"smiles": "S=C(NCCCc1ccccc1)Nc1ccc(Br)cc1", "inhibition": "-8.32%"}
{"smiles": "O=C(CCNC(=O)c1ccccc1Cl)NN=Cc1ccco1", "inhibition": "10.6%"}
{"smiles": "COc1cccc(Cn2cc(/C=N/NC(=O)c3cc(O)cc(O)c3)c3ccccc32)c1", "inhibition": "-15.4%"}
{"smiles": "C=CCn1cnc2scc(-c3ccccc3)c2c1=O", "inhibition": "-18.1%"}
{"smiles": "CC(=O)c1ccc(N2CCN(C(=O)c3ccc(Cl)c(S(=O)(=O)NC4CC4)c3)CC2)c(F)c1", "inhibition": "-5.7%"}
{"smiles": "CCOc1cc(NC(=O)CCl)c(OCC)cc1NC(C)=O", "inhibition": "-1.31%"}
{"smiles": "COc1ccccc1N(CC(=O)NC1CCCC1)C(=O)C1(C)CC(=O)N=C2C=CC(C)=CN21", "note": "(centres undefined)", "inhibition": "-2.31%"}
{"smiles": "CCC(C)NC(=O)/C=C/c1ccc(S(=O)(=O)NCc2ccco2)cc1", "note": "(centres undefined)", "inhibition": "6.25%"}
{"smiles": "Cc1ccc(CN2CCN(Cc3cn(C)nc3-c3ccccc3)CC2CCO)o1", "note": "(centres undefined)", "inhibition": "-12.6%"}
{"smiles": "CSCCC(NC(=O)c1ccco1)C(=O)OCC(=O)Nc1ncc(Cl)c(C)c1Cl", "note": "(centres undefined)", "inhibition": "2.12%"}
{"smiles": "CN(C)S(=O)(=O)c1cc(NC(=O)CN2C(=O)NC3(CCCc4ccccc43)C2=O)ccc1Cl", "note": "(centres undefined)", "inhibition": "-6.5%"}
{"smiles": "Cc1ccc(-c2noc(C3CCCN(C(=O)c4cccc(Cl)c4)C3)n2)o1", "note": "(centres undefined)", "inhibition": "-1.22%"}
{"smiles": "COc1cc(/C=C/C(=O)OCC(=O)NC2CC2)cc(OC)c1OC", "inhibition": "8.5%"}
{"smiles": "Cc1oc2c(C)c3oc(=O)c(CC(=O)N[C@@H](CC(C)C)C(=O)N[C@@H](Cc4ccccc4)C(=O)O)c(C)c3cc2c1C", "inhibition": "88% (active)"}
{"smiles": "Cc1cc(S(=O)(=O)N2CCOCC2)ccc1OCC(=O)N1CCOCC1", "inhibition": "2.62%"}
{"smiles": "Cc1ccc(S(=O)(=O)/N=S(\\C)C(C)C)cc1", "note": "(centres undefined)", "inhibition": "-1%"}
{"smiles": "O=C(NCCCNCc1ccccc1)c1ccc(/C=N/O)nc1", "inhibition": "-4.62%"}
{"smiles": "COc1ccccc1OCCCCCCN1CCN(C)CC1", "inhibition": "-4.32%"}
{"smiles": "CCCNC(=O)CCc1c(C)nc2c(c(C)nn2-c2ccccc2)c1C", "inhibition": "-19%"}
{"smiles": "CCN1/C(=C/c2ccc3ccc(C)cc3[n+]2CC)Sc2ccccc21", "inhibition": "64.2% (active)"}
{"smiles": "CSc1ccc(/C=N/NC(=O)c2cccc(Cl)c2)cc1", "inhibition": "63.9% (active)"}
{"smiles": "O=C(O)c1cccc(NC(=O)c2cc(-c3cccc(Cl)c3)nc3ccccc23)c1", "inhibition": "5.17%"}
{"smiles": "Cc1ccc(NC(=O)COc2coc(CN3CCc4ccccc4C3)cc2=O)cc1Cl", "inhibition": "5.58%"}
{"smiles": "CCN(CC)C(=O)Oc1ccc(OC(=O)N(CC)CC)cc1", "inhibition": "7.37%"}
{"smiles": "O=S(=O)(NC(=S)Nc1ccccc1)c1ccc(F)cc1", "inhibition": "-7.43%"}
{"smiles": "CC(Oc1ccc(-c2ccccc2)c(F)c1)c1ccn(S(=O)(=O)c2cccc3ccccc23)n1", "note": "(centres undefined)", "inhibition": "-13.9%"}
{"smiles": "Cc1nnc2n1N=C(c1ccc3c(c1)NC(=O)CO3)CS2", "inhibition": "-2.49%"}
{"smiles": "CSc1ccccc1NC(=O)C(C)N1C(=O)c2ccccc2S1(=O)=O", "note": "(centres undefined)", "inhibition": "39.4%"}
{"smiles": "COc1ccccc1N1CCN(C(=O)c2cc(=O)c3cc(C)cc(C)c3o2)CC1", "inhibition": "-7.13%"}
{"smiles": "CC(=O)N1CCN(S(=O)(=O)c2cccc(C(=O)NC3CCC(C)CC3)c2)CC1", "note": "(centres undefined)", "inhibition": "5.39%"}
{"smiles": "CCOC(=O)C(=Cc1ccccc1OC)C(=O)OCC", "inhibition": "-0.82%"}
{"smiles": "Cc1nn(CC(=O)Nc2ccc3c(c2)OCO3)c(C)c1[N+](=O)[O-]", "inhibition": "0.9%"}
{"smiles": "Cc1ccc(C2(C)NC(=O)N(CC(=O)N3CC(=O)Nc4ccccc43)C2=O)cc1", "note": "(centres undefined)", "inhibition": "-4.98%"}
{"smiles": "Cc1c(NC(=O)C(C)OC(=O)c2c3c(nc4ccccc24)CCC(C)C3)c(=O)n(-c2ccccc2)n1C", "note": "(centres undefined)", "inhibition": "-2.49%"}
{"smiles": "Cc1cc(NC(=O)[C@H](C)NC(=O)c2ccco2)ccc1Br", "inhibition": "-11%"}
{"smiles": "Cc1ccc(COC(=O)CN2C(=O)NC3(CCCC3)C2=O)cc1", "inhibition": "-2.24%"}
{"smiles": "O=C(COC(=O)/C=C/c1ccc(Br)o1)Nc1cccc(S(=O)(=O)N2CCOCC2)c1", "inhibition": "56% (active)"}
{"smiles": "O=C(C[n+]1cc(Br)cc2ccccc21)c1ccc(F)cc1", "inhibition": "-4.19%"}
{"smiles": "COc1ccc(NC(=O)N(C)C[C@H]2Oc3ccc(NC(=O)C4CC4)cc3C(=O)N([C@H](C)CO)C[C@@H]2C)cc1", "inhibition": "67.9% (active)"}
{"smiles": "N#CCc1c(C#N)c(N)nc(N2CCCC2)c1C#N", "inhibition": "-4.92%"}
{"smiles": "CN(CC(=O)Nc1ccc(F)c(F)c1F)C(=O)Cn1cnc2c1c(=O)n(C)c(=O)n2C", "inhibition": "-3.89%"}
{"smiles": "COc1ccc(-n2cnnc2SCC(=O)Nc2cccc([N+](=O)[O-])c2)cc1", "inhibition": "-10.7%"}
{"smiles": "COCCC(=O)N1CCC(Oc2ccc(C(=O)NCc3ccon3)cc2)CC1", "inhibition": "-1.77%"}
{"smiles": "CCCc1nc2c(c(=O)c3ccccc3n2C)c(=O)n1C1CCCCCC1", "inhibition": "2.39%"}
{"smiles": "Cn1c2c(c(=O)n(C)c1=O)C(c1cccc(F)c1)C(C#N)=C(N)O2", "note": "(centres undefined)", "inhibition": "-7.3%"}
{"smiles": "O=C(NCCC1=CCCCC1)c1ccc(-n2cncn2)cc1", "inhibition": "0.7%"}
{"smiles": "CC1=NN(C(=O)CCc2ccccc2O)C(O)(C(F)(F)F)C1", "note": "(centres undefined)", "inhibition": "63% (active)"}
{"smiles": "CCOc1cc(/C=C2\\C(=N)N3N=C(C)SC3=NC2=O)ccc1OCCOc1ccccc1", "inhibition": "-5.68%"}
{"smiles": "CCOC(=O)C1=C(C)c2ccccc2OC1(C)C(=O)OCC", "note": "(centres undefined)", "inhibition": "70.1% (active)"}
{"smiles": "N#CC1=C(SCc2ccc(C#N)cc2)N=C(N)C(c2nc(-c3ccccc3)cs2)C12CCCCC2", "note": "(centres undefined)", "inhibition": "-1.99%"}
{"smiles": "COCCCNc1nc2ccccc2nc1NS(=O)(=O)c1ccc(F)cc1", "inhibition": "54.7% (active)"}
{"smiles": "N#C/C=C/N1CCN(Cc2ccc3c(c2)OCO3)CC1", "inhibition": "-12.3%"}
{"smiles": "S=C(NCc1ccco1)NCc1ccccc1Cl", "inhibition": "-4.7%"}
{"smiles": "Cc1ccc(S(=O)(=O)Nc2nc(N)n(-c3ccccc3)n2)cc1", "inhibition": "-3.38%"}
{"smiles": "COc1cccc(NC(C)=[N+](C)CCNS(=O)(=O)c2ccc(Cl)cc2)c1", "inhibition": "105% (active)"}
{"smiles": "O=C(c1ccc(F)cc1)N1CCCC(C(=O)N2CCCCC2)C1", "note": "(centres undefined)", "inhibition": "-6.52%"}
{"smiles": "COc1cccc(/C=N/NC(=O)c2[nH]nc3c2CCc2ccccc2-3)c1O", "inhibition": "89% (active)"}
{"smiles": "CSc1nnc(SCc2nc3sc(C(=O)O)c(C)c3c(=O)[nH]2)s1", "inhibition": "74% (active)"}
{"smiles": "CC1(C)CC(N2CCN(C(c3ccccc3)c3ccccc3)CC2)=CC(=[N+]2CCCCC2)C1", "inhibition": "98.9% (active)"}
{"smiles": "N#Cc1ccccc1CN1C(=O)S/C(=C/c2cccn2-c2cccc(C(=O)O)c2)C1=O", "inhibition": "70.5% (active)"}
{"smiles": "O=C(CN1CCN(c2ccc(Cl)cc2)CC1)c1ccccc1", "inhibition": "52% (active)"}
{"smiles": "CCOC(=O)CCCCCC(=O)Nc1ccc2c(c1)CC(=O)N([C@@H](C)CO)C[C@H](C)[C@@H](CN(C)Cc1ccccc1)O2", "inhibition": "-4.43%"}
{"smiles": "C=C1c2c(Cl)ccc(O)c2C(O)=C2C(=O)[C@]3(O)C(O)=C(C(N)=O)C(=O)[C@@H](N(C)C)[C@@H]3[C@@H](O)C12", "note": "(some centres undefined)", "inhibition": "65.5% (active)"}
{"smiles": "Cc1cccc(C)c1NC(=O)COC(=O)c1ccccc1O", "inhibition": "-5.49%"}
{"smiles": "Nc1nc(NCC(=O)O)nc(N2CCCCCC2)c1[N+](=O)[O-]", "inhibition": "6.19%"}
{"smiles": "CCc1ccc(C2C(C#N)=C(N)N(N3CCOCC3)C3=C2C(=O)CC(C)(C)C3)s1", "note": "(centres undefined)", "inhibition": "8.56%"}
{"smiles": "O=[N+]([O-])c1cc(S(=O)(=O)Nc2cccc(Cl)c2)ccc1N=Nc1c(O)[nH]c2ccccc12", "inhibition": "52.2% (active)"}
{"smiles": "O=c1[nH]n(-c2ccc([N+](=O)[O-])cc2)c(=O)c2ccccc12", "inhibition": "52.1% (active)"}
{"smiles": "Cc1c(CCC(=O)O)c(=O)oc2cc3occ(-c4ccccc4)c3cc12", "inhibition": "-18.2%"}
{"smiles": "CCOc1ccccc1Nc1nnc(SCC(=O)NCC2CCCO2)s1", "note": "(centres undefined)", "inhibition": "-9.59%"}
{"smiles": "CCOC(=O)CCc1c(C)c2ccc(OCc3nn[nH]n3)c(C)c2oc1=O", "inhibition": "2.8%"}
{"smiles": "COc1ccc2oc(C(=O)NCC(Cc3ccccc3)N(C)C)c(C)c2c1", "note": "(centres undefined)", "inhibition": "-2.96%"}
{"smiles": "Cc1cc(=O)[nH]c(N/N=C/c2c(C)nn(-c3ccccc3Cl)c2Cl)n1", "inhibition": "-253%"}
{"smiles": "CCC(C)OC(=O)C(C)Oc1ccc(-c2ccccc2)cc1", "note": "(centres undefined)", "inhibition": "0.19%"}
{"smiles": "COc1ccccc1C(C)NC(=O)Cc1ccsc1", "note": "(centres undefined)", "inhibition": "1.45%"}
{"smiles": "CC1(C)CC(CNCCC(c2ccc(F)cc2)c2ccco2)CCO1", "note": "(centres undefined)", "inhibition": "-5.21%"}
{"smiles": "CCOc1cc(C(=O)O)ccc1OCCOc1ccccc1", "inhibition": "6.63%"}
{"smiles": "O=C(COC(=O)c1cccs1)NCc1cccs1", "inhibition": "-4.94%"}
{"smiles": "CN(C)[C@@H]1C(=O)C(C(N)=O)=C(O)[C@@]2(O)C(=O)C3=C(O)c4c(O)ccc(Cl)c4[C@@H](O)[C@H]3C[C@@H]12", "inhibition": "-6.29%"}
{"smiles": "O=C(CCNC(=O)c1ccccc1)NN=Cc1ccc(Br)o1", "inhibition": "70.2% (active)"}
{"smiles": "CCOc1ccc(-c2nnn(CC(=O)N3CCN(c4ccc(OC)cc4)CC3)n2)cc1OCC", "inhibition": "-1.29%"}
{"smiles": "COc1ccc(Cl)cc1C=CC=NNC(=O)c1ccncc1", "inhibition": "54.2% (active)"}
{"smiles": "COc1ccc(S(=O)(=O)c2c[nH]c(=S)[nH]c2=O)cc1Cl", "inhibition": "52.5% (active)"}
{"smiles": "CN1CCN(C2Cc3ccc(Cl)cc3Sc3ccc(F)cc32)CC1", "note": "(centres undefined)", "inhibition": "-3.27%"}
{"smiles": "CC(=O)N1Cc2ccccc2CC1C(=O)O", "note": "(centres undefined)", "inhibition": "12.9%"}
{"smiles": "COc1ccc(OC)c(NC(=O)Cc2cccs2)c1", "inhibition": "14.5%"}
{"smiles": "O=C(Nc1ccc(-c2nnc(-c3ccccc3)o2)cc1)c1ccc(Br)o1", "inhibition": "73% (active)"}
{"smiles": "CC1=NN(C(=O)CCCc2ccccc2)C(O)(C(F)(F)F)C1", "note": "(centres undefined)", "inhibition": "-2.98%"}
{"smiles": "CC(=O)c1cccc(NC(=O)c2cc(C)nn2-c2ccccc2)c1", "inhibition": "-21.8%"}
{"smiles": "COc1cccc2cc(C(=O)N(C)C)c(=O)oc12", "inhibition": "-2.27%"}
{"smiles": "CC(=O)c1cccc(NC(=O)N2CCCC2C(=O)NCCc2ccccc2)c1", "note": "(centres undefined)", "inhibition": "-7.73%"}
{"smiles": "O=C(COC(=O)C12CC3CC(CC(C3)C1)C2)NCc1ccco1", "inhibition": "11.5%"}
